Test results taken from ChEMBL document CHEMBL1151448, “Comparative antianaerobic activities of doripenem determined by MIC and time-kill analysis” (2008).
≈ marks a conversion by molar mass, not a printed value. Calls of active or inactive are those of the source. No cut-off for these calls is given here.

What was measured:
Clostridioides difficile [1] = test: Antimicrobial activity against Clostridium difficile isolated from intra-abdominal infection and pelvic inflammatory disease patients after 48 hrs by agar dilution method; format: functional
Outline: (§1)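 CLSI agar dilution on brucella blood agar supplemented with laked sheep blood, hemin and vitamin K. Inocula of about 1 × 10^5 CFU/spot were applied by Steers replicator, and plates were incubated 48 h at 35°C in an anaerobic glove box. MIC was the concentration giving marked growth reduction versus the anaerobic control plate. QC strains were included each run, and β-lactamase was detected by Cefinase disk.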

Clostridium cadaveris = test: Antimicrobial activity against Clostridium cadaveris isolated from intra-abdominal infection and pelvic inflammatory disease patients after 48 hrs by agar dilution method; format: functional; outline: as §1
Fusobacterium nucleatum = test: Bactericidal activity against beta lactamase-positive Fusobacterium nucleatum isolated from intra-abdominal infection and pelvic inflammatory disease patients assessed as bacterial killing at 2 times MIC after 48 hrs by time kill analysis; format: functional
Outline: (§2)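 Anaerobic macrodilution time-kill. Inoculum from brucella blood plates, prepared and diluted in prereduced brucella broth inside the anaerobe chamber. Final 10^6 to 10^7 CFU/ml in prereduced brucella broth with 5% laked horse blood cells, 5 μg/ml hemin and 1 μg/ml vitamin K1. […] Shaken at 35°C for 48 h. Viable counts taken at 6, 12, 24 and 48 h. 99.9% kill taken as bactericidal.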

Finegoldia magna [2] = test: Bactericidal activity against beta lactamase-positive Finegoldia magna isolated from intra-abdominal infection and pelvic inflammatory disease patients assessed as 99.9% bacterial killing at 2 times MIC after 48 hrs by time kill analysis; format: functional, organism-based
Outline: (§3)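 Macrodilution time-kill in prereduced brucella broth with 5% laked horse blood, hemin 5 μg/ml and vitamin K1 1 μg/ml, at final inoculum 10^6–10^7 CFU/ml. […] Viable counts were taken at 6, 12, 24 and 48 h on plates incubated 48 h anaerobically. 99.9% kill was taken as bactericidal.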

Clostridium perfringens [3] = test: Bactericidal activity against Clostridium perfringens isolated from intra-abdominal infection and pelvic inflammatory disease patients assessed as bacterial killing at MIC after 24 hrs by time kill analysis; format: functional
Outline: (§4)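 Time-kill in prereduced brucella broth with 5% laked horse blood cells, hemin and vitamin K1. […] Viable counts taken at 6, 12, 24 and 48 h, plates incubated 48 h anaerobically. Kill scored as 90%, 99% or 99.9%; 99.9% defines bactericidal.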

Bacteroides ovatus = test: Antimicrobial activity against beta lactamase-positive Bacteroides ovatus isolated from intra-abdominal infection and pelvic inflammatory disease patients after 48 hrs by agar dilution method; format: functional; outline: as §1
Finegoldia magna [4] = test: Antimicrobial activity against Finegoldia magna isolated from intra-abdominal infection and pelvic inflammatory disease patients after 48 hrs by agar dilution method; format: functional; outline: as §1
Prevotella buccae = test: Antimicrobial activity against beta lactamase-positive Prevotella buccae isolated from intra-abdominal infection and pelvic inflammatory disease patients after 48 hrs by agar dilution method; format: functional; conditions: Segatella buccae; outline: as §1
[5] = test system: Peptostreptococcus anaerobius; test: Antimicrobial activity against Peptostreptococcus anaerobius isolated from intra-abdominal infection and pelvic inflammatory disease patients after 48 hrs by agar dilution method; format: functional; outline: as §1
Bacteroides fragilis [6] = test: Bactericidal activity against beta lactamase-positive Bacteroides fragilis isolated from intra-abdominal infection and pelvic inflammatory disease patients assessed as bacterial killing at MIC after 24 hrs by time kill analysis; format: functional; outline: as §3
Bacteroides fragilis [7] = test: Antimicrobial activity against beta lactamase-positive Bacteroides fragilis isolated from intra-abdominal infection and pelvic inflammatory disease patients after 48 hrs by time kill analysis; format: functional
Outline: (§5)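 The MIC was read by inspecting macrodilution time-kill tubes. Vials held prereduced brucella broth with 5% laked horse blood cells, hemin 5 μg/ml and vitamin K1 1 μg/ml. Final inoculum was 10^6–10^7 CFU/ml, prepared inside the anaerobe chamber. Vials were incubated 48 h at 35°C in a shaking water bath.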

Clostridium perfringens [8] = test: Antimicrobial activity against Clostridium perfringens isolated from intra-abdominal infection and pelvic inflammatory disease patients after 48 hrs by time kill analysis; format: functional
Outline: (§6)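 Macrodilution in prereduced brucella broth with 5% laked horse blood cells, 5 μg/ml hemin and 1 μg/ml vitamin K1. Final inoculum 10^6 to 10^7 CFU/ml, prepared inside the anaerobe chamber. Vials incubated 48 h at 35°C in a shaking water bath. MIC read by inspecting the time-kill tubes, alongside an antibiotic-free growth control.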

Clostridium perfringens [9] = test: Bactericidal activity against Clostridium perfringens isolated from intra-abdominal infection and pelvic inflammatory disease patients assessed as bacterial killing at 2 times MIC after 48 hrs by time kill analysis; format: functional; outline: as §4
[10] = test system: Porphyromonas asaccharolytica; test: Antimicrobial activity against Porphyromonas asaccharolyticus isolated from intra-abdominal infection and pelvic inflammatory disease patients after 48 hrs by agar dilution method; format: functional; outline: as §1
[11] = test system: Bacteroides thetaiotaomicron; test: Antimicrobial activity against beta lactamase-positive Bacteroides thetaiotaomicron isolated from intra-abdominal infection and pelvic inflammatory disease patients after 48 hrs by time kill analysis; format: functional; outline: as §5
Finegoldia magna [12] = test: Bactericidal activity against beta lactamase-positive Finegoldia magna isolated from intra-abdominal infection and pelvic inflammatory disease patients assessed as bacterial killing at MIC after 24 hrs by time kill analysis; format: functional; outline: as §2
Porphyromonas levii = test: Antimicrobial activity against Porphyromonas levii isolated from intra-abdominal infection and pelvic inflammatory disease patients after 48 hrs by agar dilution method; format: functional; outline: as §1
[13] = test system: Fusobacterium necrophorum; test: Antimicrobial activity against Fusobacterium necrophorum isolated from intra-abdominal infection and pelvic inflammatory disease patients after 48 hrs by agar dilution method; format: functional; outline: as §1
[14] = test system: Clostridium paraputrificum; test: Antimicrobial activity against Clostridium paraputrificum isolated from intra-abdominal infection and pelvic inflammatory disease patients after 48 hrs by agar dilution method; format: functional; outline: as §1
Fusobacterium mortiferum = test: Antimicrobial activity against beta lactamase-positive Fusobacterium mortiferum isolated from intra-abdominal infection and pelvic inflammatory disease patients after 48 hrs by agar dilution method; format: functional; outline: as §1
Prevotella bivia = test: Antimicrobial activity against beta lactamase-positive Prevotella bivia isolated from intra-abdominal infection and pelvic inflammatory disease patients after 48 hrs by agar dilution method; format: functional; outline: as §1
Prevotella denticola = test: Antimicrobial activity against beta lactamase-positive Prevotella denticola isolated from intra-abdominal infection and pelvic inflammatory disease patients after 48 hrs by agar dilution method; format: functional; outline: as §1
Prevotella intermedia [15] = test: Antimicrobial activity against beta lactamase-positive Prevotella intermedia isolated from intra-abdominal infection and pelvic inflammatory disease patients after 48 hrs by agar dilution method; format: functional; outline: as §1
Clostridioides difficile [16] = test: Antimicrobial activity against Clostridium difficile isolated from intra-abdominal infection and pelvic inflammatory disease patients after 48 hrs by time kill analysis; format: functional; outline: as §6
Prevotella intermedia [17] = test: Bactericidal activity against beta lactamase-positive Prevotella intermedia isolated from intra-abdominal infection and pelvic inflammatory disease patients assessed as bacterial killing at 2 times MIC after 48 hrs by time kill analysis; format: functional; outline: as §2
[18] = test system: Parabacteroides distasonis; test: Antimicrobial activity against beta lactamase-positive Bacteroides distasonis isolated from intra-abdominal infection and pelvic inflammatory disease patients after 48 hrs by agar dilution method; format: functional; outline: as §1

Compound: C[C@@H](O)[C@H]1C(=O)N2C(C(=O)O)=C(S[C@@H]3CN[C@H](C(=O)Nc4cccc(C(=O)O)c4)C3)[C@H](C)[C@H]12
- MIC (Clostridioides difficile [1]): 4 mg/L (≈ 8.41 µM)
- MIC50 (Clostridioides difficile [1]): 4 mg/L (≈ 8.41 µM)
- MIC90 (Clostridioides difficile [1]): 8 mg/L (≈ 16.8 µM)
- MIC (Clostridium cadaveris): ≤ 0.016 mg/L
- Activity (Fusobacterium nucleatum): 99%
- Activity (Finegoldia magna [2]): inactive
- Activity (Clostridium perfringens [3]): 90%
- MIC (Bacteroides ovatus): 0.5 mg/L (≈ 1.05 µM)
- MIC50 (Bacteroides ovatus): 0.5 mg/L (≈ 1.05 µM)
- MIC90 (Bacteroides ovatus): 2 mg/L (≈ 4.21 µM)
- MIC50 (Finegoldia magna [4]): 0.06 mg/L (≈ 0.126 µM)
- MIC90 (Finegoldia magna [4]): 0.06 mg/L (≈ 0.126 µM)
- MIC50 (Prevotella buccae): 0.125 mg/L (≈ 0.263 µM)
- MIC90 (Prevotella buccae): 0.125 mg/L (≈ 0.263 µM)
- MIC50 [5]: 0.5 mg/L (≈ 1.05 µM)
- MIC90 [5]: 2 mg/L (≈ 4.21 µM)
- Activity (Bacteroides fragilis [6]): 90%
- MIC (Bacteroides fragilis [7]): 0.25 mg/L (≈ 0.526 µM)
- MIC (Clostridium perfringens [8]): 0.125 mg/L (≈ 0.263 µM)
- Activity (Clostridium perfringens [9]): 99%
- MIC [10]: ≤ 0.016 mg/L
- MIC [11]: 0.5 mg/L (≈ 1.05 µM)
- Activity (Finegoldia magna [12]): 90%
- MIC (Porphyromonas levii): ≤ 0.016 mg/L
- MIC [13]: ≤ 0.016 mg/L
- MIC50 [13]: ≤ 0.016 mg/L
- MIC90 [13]: 0.125 mg/L (≈ 0.263 µM)
- MIC [14]: 0.125 mg/L (≈ 0.263 µM)
- MIC (Fusobacterium mortiferum): 0.06 mg/L (≈ 0.126 µM)
- MIC50 (Fusobacterium mortiferum): 0.06 mg/L (≈ 0.126 µM)
- MIC90 (Fusobacterium mortiferum): 0.5 mg/L (≈ 1.05 µM)
- MIC50 (Prevotella bivia): 0.25 mg/L (≈ 0.526 µM)
- MIC90 (Prevotella bivia): 0.25 mg/L (≈ 0.526 µM)
- MIC50 (Prevotella denticola): 0.125 mg/L (≈ 0.263 µM)
- MIC90 (Prevotella denticola): 0.5 mg/L (≈ 1.05 µM)
- MIC50 (Prevotella intermedia [15]): 0.03 mg/L (≈ 0.0631 µM)
- MIC90 (Prevotella intermedia [15]): 0.25 mg/L (≈ 0.526 µM)
- MIC (Clostridioides difficile [16]): 4 mg/L (≈ 8.41 µM)
- Activity (Prevotella intermedia [17]): 99%
- MIC [18]: 0.5 mg/L (≈ 1.05 µM)
- MIC50 [18]: 0.5 mg/L (≈ 1.05 µM)
- MIC90 [18]: 1 mg/L (≈ 2.1 µM)
